CHOP inhibitor: inhibitors of CHOP promoter induction, primary screen, cell-based, unfolded protein response, luciferase reporter. CHO-K1 CHOP-promoter luciferase, tunicamycin-induced, 15-18 h. inhibition, % at 10 µM. actives 3.8% (n = 220,000). AID 2732, 2010;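 active means compounds that reduced the stress-induced luciferase reporter signal by more than about 70% of percent inhibition, limit read from the data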;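 further: 0% = tunicamycin plus vehicle and 100% = wells without tunicamycin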
Bfl-1 A1 inh: caspase 3/7 activation in MEF A1-2A-BIM cells, primary screen, A1 inhibitor project, cell-based, luminescence, HTS. Caspase-Glo 3/7 luminescence, 3 h; percent of clofoctol response, vehicle zero. caspase activation, % (concentration not given with the values). actives 0.066% (n = 330,000);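 active means over half of replicate activation scores above 10%, or exactly half above 10 with the replicate mean above 10; inconclusive means replicate mean below 10 yet half the replicates above 10; inactive means over half of replicates below 10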
UPR XBP1 act: activators of adaptive XBP1 UPR arm, primary screen, cell-based, CHO-XBP1 luciferase reporter, luminescence, uHTS; AID 463104, 2010; actives 0.33% (n = 330,000); IRE1-XBP1 UPR activation; percent of tunicamycin response, DMSO as zero; activation, % at 20 µM;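 active means versus positive control, 20 µM dose yields 30% or more activation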;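 further: 100% = tunicamycin at 10 µg/mL and 0% = DMSO only wells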
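Material: CHO cell line with stable XBP1 luciferase reporter; buffer or medium: F12 medium containing 10% fetal bovine serum; compound: single point, 20 µM final compound, 1% DMSO; incubation: 6 h treatment, 37 °C; measured by: glow luminescence from Steady-Glo reagent; evaluation: activation, % of tunicamycin; control set: tunicamycin high, DMSO low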
UPR CHOP act: activators of apoptotic CHOP UPR arm, primary screen, cell-based, CHO-CHOP luciferase reporter, luminescence, uHTS; UPR activation; percent of tunicamycin response over DMSO baseline; activation, % at 10 µM; actives 0.34% (n = 330,000); AID 449763, 2010;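 active means at 10 µM dose, activation of 40% or more, normalized to positive control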;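 further: 100% = tunicamycin at 10 µg/mL and 0% = DMSO alone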
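System: CHO-CHOP luciferase reporter cell line; amount: 500 cells/well; buffer or medium: F12 medium containing 10% fetal bovine serum; incubation: 6 h compound exposure at 37 °C after overnight seeding; measured by: luciferase luminescence after 10 min with Steady-Glo reagent; evaluation: % reporter activation, DMSO baseline versus tunicamycin full activation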
CHOP inh conf: retest of CHOP induction inhibitors, confirmation, cell-based. shares compounds with CHOP inhibitor. CHO-CHOP promoter luciferase reporter, tunicamycin-induced, luminescence. inhibition, % at 10 µM. actives 45% (n = 2,100);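 active means mean of three repeat readings of reporter signal inhibition above a set limit, cut at about 70% in these data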;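 further: 0% = tunicamycin plus vehicle and 100% = wells lacking tunicamycin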
* marks the source's active call; other numbers are inactive results. Only a selection was taken, and hits are over-represented in it overall.

What do the screens show for `CC(OC(=O)CNC(=O)c1ccc2ccccc2c1)C(=O)NC1CCCCC1C` (stereo not given)?
Bfl-1 A1 inh: 0; UPR XBP1 act: -1; UPR CHOP act: 0

Results for CC(=O)N1N=C2c3ccccc3CCC2C1c1cccs1 (stereo not given) ?
CHOP inhibitor: 17; Bfl-1 A1 inh: 0; UPR XBP1 act: 0; UPR CHOP act: 1

Results for C[C@H](NC(=O)c1[nH]cnc1C(=O)Nc1ccccc1)C(=O)OC(C)(C)C ?
CHOP inhibitor: 48; Bfl-1 A1 inh: -2; UPR XBP1 act: -5; UPR CHOP act: 2

What do the screens show for `COc1ccc(OC)c(/C(O)=C/C(=O)C(=O)Nc2cc(C)cc(C)c2)c1`?
CHOP inhibitor: 105*; Bfl-1 A1 inh: 0; UPR XBP1 act: 0; UPR CHOP act: -1; CHOP inh conf: -11

What do the screens show for `COc1ccc(CC(=O)OCC(=O)Nc2ncc(Cl)c(C)c2Cl)cc1`?
UPR XBP1 act: -2; UPR CHOP act: -1

Results for Cn1c2ccccc2c(=O)c2c(=O)n(C3CCCCCC3)c(C3CCCCC3)nc21 ?
CHOP inhibitor: 105*; CHOP inh conf: 122*

Results for COc1ccccc1CNC(=O)CN(C)Cc1ccc(SC)cc1 ?
Bfl-1 A1 inh: 1; UPR XBP1 act: 4; UPR CHOP act: -1

Results for C=CCOc1ccc(/C=C2\SC(=Nc3cccnc3)NC2=O)cc1 ?
CHOP inhibitor: 101*; Bfl-1 A1 inh: 0; UPR XBP1 act: 2; UPR CHOP act: 0; CHOP inh conf: -3

What do the screens show for `CCOc1cc(NC(=S)NCC(C)C)c(OCC)cc1NC(=O)c1cccs1`?
CHOP inhibitor: 100*; UPR XBP1 act: -1; UPR CHOP act: -2; CHOP inh conf: 100*

Results for CCOC(=O)c1cccc(Nc2nc(-c3cccnc3)nc3ccccc23)c1 ?
CHOP inhibitor: 77*; Bfl-1 A1 inh: 0; UPR XBP1 act: 19; UPR CHOP act: 10

How did COc1ccccc1NC(=O)c1c(N=Cc2ccccc2O)cnn1C do in these assays?
CHOP inhibitor: 101*; Bfl-1 A1 inh: 1; UPR XBP1 act: 16; UPR CHOP act: 0; CHOP inh conf: 14

What do the screens show for `CCOc1ccc(OCc2ccc(C(=O)N3N=C(C(F)F)CC3(O)C(F)F)o2)cc1` (stereo not given)?
CHOP inhibitor: 99*; Bfl-1 A1 inh: 0; UPR XBP1 act: -4; UPR CHOP act: 1; CHOP inh conf: -11

Results for CCc1ccc(S(=O)(=O)/N=C2/C=C(Sc3ncn[nH]3)C(=O)c3ccccc32)cc1 ?
CHOP inhibitor: 108*; Bfl-1 A1 inh: 1; CHOP inh conf: -141

Results for O=C(Nc1ccc2c(c1)OCCO2)c1cc(-c2ccccn2)nc2ccc(Br)cc12 ?
CHOP inhibitor: 101*; Bfl-1 A1 inh: 0; UPR XBP1 act: 3; UPR CHOP act: 1; CHOP inh conf: 2

How did Clc1ccc(Cn2cc(/C=N/n3cnnc3)c3ccccc32)c(Cl)c1 do in these assays?
CHOP inhibitor: 108*; Bfl-1 A1 inh: 0; UPR XBP1 act: 1; UPR CHOP act: 0; CHOP inh conf: 49

Results for COc1ccc(O)c(C(=O)c2cnc3c(c2)c(C)nn3CCO)c1 ?
Bfl-1 A1 inh: 0; UPR XBP1 act: -2; UPR CHOP act: 2

How did O=S(=O)(/C(=C/c1ccc(C(F)(F)F)cc1)c1nc2ccccc2[nH]1)c1ccccc1 do in these assays?
CHOP inhibitor: 109*; Bfl-1 A1 inh: 1; CHOP inh conf: 134*

How did c1ccc(-c2nnnn2-c2ccccc2)cc1 do in these assays?
Bfl-1 A1 inh: 1; UPR XBP1 act: 2; UPR CHOP act: 0

How did O=C1c2ccccc2/C(=C\C#Cc2ccccn2)N1c1ccccc1 do in these assays?
Bfl-1 A1 inh: 0; UPR XBP1 act: 4; UPR CHOP act: 8

Results for CCCCC1=CC2=C(c3ccco3)C(=O)C(C)(OC(=O)c3ccc(OC)cc3)C(=O)C2=CN1Cc1ccc2c(c1)OCO2 (stereo not given) ?
CHOP inhibitor: 102*; Bfl-1 A1 inh: 1; UPR XBP1 act: 6; UPR CHOP act: 4; CHOP inh conf: 24

Results for C=CCc1cccc(CNc2nc3ccccc3n2C(C)C)c1O ?
CHOP inhibitor: 108*; Bfl-1 A1 inh: 0; UPR XBP1 act: -2; UPR CHOP act: -1; CHOP inh conf: 43

What do the screens show for `CCN(CC)C(=O)c1nc[nH]c1C(=O)N1CCc2ccccc2C1`?
Bfl-1 A1 inh: 2; UPR XBP1 act: -1; UPR CHOP act: 0

Results for Cc1ccccc1CCN(C(=O)Cn1nnc2ccccc21)C(C(=O)NC(C)(C)C)c1ccsc1 (stereo not given) ?
CHOP inhibitor: 98*; Bfl-1 A1 inh: 1; UPR XBP1 act: 0; UPR CHOP act: 1; CHOP inh conf: -16

What do the screens show for `CN(c1ccc(OCC(=O)OCC(=O)NC2CCCC2)cc1)S(=O)(=O)c1ccc2ccccc2c1`?
CHOP inhibitor: -2; Bfl-1 A1 inh: 0; UPR XBP1 act: -2; UPR CHOP act: -1

What do the screens show for `CC(Oc1ccccc1)C(=O)N=Nc1c(O)[nH]c2ccc(Br)cc12` (stereo not given)?
CHOP inhibitor: 101*; Bfl-1 A1 inh: 0; UPR XBP1 act: -3; UPR CHOP act: 0; CHOP inh conf: -4

How did CCOc1cccc(/C=C2/NC(=O)N(CC(=O)Nc3cccc(C)c3)C2=O)c1O do in these assays?
CHOP inhibitor: 104*; Bfl-1 A1 inh: 0; UPR XBP1 act: -1; UPR CHOP act: 0; CHOP inh conf: -58

How did Cc1ccc(OCCC(=O)OCC(=O)NC(=O)c2ccccc2)cc1 do in these assays?
Bfl-1 A1 inh: 0; UPR XBP1 act: 0; UPR CHOP act: 0

How did CCCNC(=O)c1nnsc1S(=O)(=O)c1ccc(Cl)cc1 do in these assays?
CHOP inhibitor: 108*; UPR XBP1 act: -9; UPR CHOP act: -5; CHOP inh conf: 141*

Results for CCC(=O)N1CCc2cc(S(=O)(=O)CCC(=O)NCc3ccccc3OC)ccc21 ?
Bfl-1 A1 inh: -2; UPR XBP1 act: 0; UPR CHOP act: 1

What do the screens show for `COc1ccccc1C1Nc2cccc3cccc(c23)N1`?
CHOP inhibitor: 87*; Bfl-1 A1 inh: 0; UPR XBP1 act: 3; UPR CHOP act: 1

How did CSc1nsc(SCC(=O)Nc2ccc(Cl)c(C(=O)O)c2)n1 do in these assays?
Bfl-1 A1 inh: 1; UPR XBP1 act: -2; UPR CHOP act: 0

Results for COc1ccccc1NCC(=O)N/N=C(\C)c1ccc(Br)s1 ?
CHOP inhibitor: 98*; Bfl-1 A1 inh: 0; UPR XBP1 act: 0; UPR CHOP act: 2; CHOP inh conf: 40

From PubChem
